The results in this text go back to ChEMBL document CHEMBL1148007, “Synthesis of new S-derivatives of clubbed triazolyl thiazole as anti-Mycobacterium tuberculosis agents” (Bioorg Med Chem, 2007).

Molecules are shown by their SMILES.

Series [1] deals with Mycobacterium tuberculosis. The experiment in a line: Antitubercular activity against Mycobacterium tuberculosis H37Rv at 6.25 ug/mL by MABA assay. The conditions noted are these: read-out: GI. It is filed as functional. Summed up: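 Primary screen against M. tuberculosis H37Rv (ATCC 27294) in BACTEC 12B medium by broth microdilution Microplate Alamar Blue Assay; fluorescent compounds run instead in BACTEC 460 radiometric system. Compounds above 95% inhibition counted active.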

Series [2] deals with Staphylococcus aureus. The series can be described thus: Antibacterial activity against Staphylococcus aureus at 50 to 100 uM after 24 hrs by well diffusion method. The series is classed as functional. Put shortly: (§1)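 Nutrient agar plates with 10 mm wells cut by cork borer; 24-h subcultured bacteria swabbed on. Compounds dissolved in chloroform, 50 to 100 μM added to wells, gentamycin as standard. Incubated 24 h at 24–28 °C; inhibition zone diameter measured and converted to percent inhibition.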

The subject of series [3] is Mycobacterium tuberculosis. The series can be described thus: Antitubercular activity against Mycobacterium tuberculosis H37Rv by MABA assay. The series is classed as functional. Put shortly:
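Actives re-tested at lower concentrations against H37Rv (ATCC 27294) in BACTEC 12B medium by Microplate Alamar Blue Assay. MIC taken as lowest concentration giving […] fluorescence reduction versus controls; rifampin reference.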

Series [4] is described as follows: Cytotoxicity against Vero-C1008 cells at 6.25 to 50 ug/mL by neutral red uptake assay. The series is classed as cell-based. The conditions noted are these: chlorocebus sabaeus. Put shortly:
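Vero-C-1008 cells exposed to 6.25 to 50 μg/mL compound; viability read by neutral red uptake.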

Series [5] relates to Escherichia coli. The experiment in a line: Antibacterial activity against Escherichia coli at 50 to 100 uM after 24 hrs by well diffusion method. It is filed as functional. Summed up: as §1
The test system of series [6] is Salmonella typhi. The experiment in a line: Antibacterial activity against Salmonella typhi at 50 to 100 uM after 24 hrs by well diffusion method. Also noted: unit not given here. The series is classed as functional, Salmonella enterica subsp. enterica serovar Typhi. Put shortly: as §1
Series [7] concerns Pseudomonas aeruginosa. The series can be described thus: Antibacterial activity against Pseudomonas aeruginosa at 50 to 100 uM after 24 hrs by well diffusion method. It is filed as functional. Put shortly: as §1

On to `CC(=O)Nc1nc(Cc2nnc(S)n2N)cs1`, for which the inhibition of growth at 6.25 µg/mL in series [1] turned out to be 96%. Further, the values for the inhibition zone in series [2], in series [5] and in series [7] were 28 mm, 22 mm and 27 mm, respectively. This compound also came in with an MIC in series [3] of less than 6.25 µg/mL. For the same compound, the Activity entry in series [4] was “Non-toxic”. The compound also gave an Inhibition in series [6] of 24.
Regarding `O=C(CSc1nnc(Cc2csc(NC(=O)CCl)n2)n1NC(=O)c1cccc([N+](=O)[O-])c1)N/N=C/c1ccccc1`, the inhibition of growth at 6.25 µg/mL in series [1] came to 100%. Moreover, the inhibition zone in series [2] was 31 mm; in series [5], 26 mm; in series [7] it was 30 mm. The compound further showed an MIC in series [3] of 1.56 µM. Besides, the Activity entry in series [4] is recorded as “Non-toxic”. Further, in series [6], the Inhibition is listed as 25.
As for `O=C(CSc1nnc(Cc2csc(NC(=O)c3ccccc3)n2)n1NC(=O)c1cccc([N+](=O)[O-])c1)N/N=C/c1ccccc1`, the inhibition of growth at 6.25 µg/mL in series [1] was 96%. Besides, the inhibition zone in series [2] came to 32 mm; in series [5] it was 25 mm; in series [7], 30 mm. The compound further returned a minimal inhibitory concentration (MIC) in series [3] of 0.39 µM. Besides, in series [4], the Activity entry is recorded as “Non-toxic”. For the same compound, the Inhibition in series [6] is 24.
On to `O=C(CSc1nnc(Cc2csc(NC(=O)c3ccccc3)n2)n1NC(=O)c1ccc(Cl)cc1)N/N=C/c1ccccc1`, for which the inhibition of growth at 6.25 µg/mL in series [1] was found to be 96%. Further, the inhibition zone stood at 21 mm in series [2], 23 mm in series [5] and 24 mm in series [7]. The compound further registered an MIC in series [3] of 3.13 µM. For the same compound, the Activity result in series [4] is recorded as “Non-toxic”. For the same compound, the Inhibition in series [6] was found to be 21.
`O=C(O)CCNc1nc(Cc2nnc(S)n2NC(=O)c2cccc([N+](=O)[O-])c2)cs1`: the inhibition of growth at 6.25 µg/mL in series [1] came to 96%. For the same compound, the inhibition zone in series [2] stood at 28 mm; in series [5], 18 mm; in series [7], 25 mm. Moreover, 6.25 µM was the least that counted as inhibitory in series [3] (MIC). Further, in series [4], the Activity result is recorded as “Non-toxic”. The compound also came in with an Inhibition in series [6] of 19.
`NNC(=O)CSc1nnc(Cc2csc(NC(=O)c3ccccc3)n2)n1NC(=O)c1cccc([N+](=O)[O-])c1`: in series [1], the inhibition of growth at 6.25 µg/mL is 100%. In addition, the inhibition zone in series [2] came out at 28 mm; in series [5], 17 mm; in series [7], 24 mm. The compound further gave an MIC in series [3] of 6.25 µM. Also, the Activity entry in series [4] was “Non-toxic”. In addition, the Inhibition in series [6] amounted to 20.
In the case of `O=C(CCl)Nc1nc(Cc2nnc(S)n2NC(=O)c2ccc(Cl)cc2)cs1`, the inhibition of growth at 6.25 µg/mL in series [1] was 96%. Further, the figures for the inhibition zone in series [2], in series [5] and in series [7] were 20 mm, 18 mm and 20 mm, respectively. In series [3], 6.25 µM was the least that counted as inhibitory (MIC). Moreover, the Activity entry in series [4] is “Non-toxic”. Moreover, the Inhibition in series [6] is listed as 14.
With `O=C(O)CCNc1nc(Cc2nnc(S)n2NC(=O)c2ccc(Cl)cc2)cs1`, the inhibition of growth at 6.25 µg/mL in series [1] is 96%. The results for the inhibition zone in series [2], in series [5] and in series [7] were 11 mm, 15 mm and 17 mm, respectively. The same compound showed an MIC in series [3] of 6.25 µM. Further, the Activity entry in series [4] was “Non-toxic”. The compound also came in with an Inhibition in series [6] of 22.
In the case of `CC(=O)Nc1nc(Cc2nnc(SCC(=O)N/N=C/c3ccccc3)n2NC(=O)c2ccc(Cl)cc2)cs1`, the inhibition of growth at 6.25 µg/mL in series [1] was found to be 96%. For the same compound, the inhibition zone in series [2] was 25 mm; in series [5], 20 mm; in series [7] it was 20 mm. In series [3], this compound came in with an MIC of 3.13 µM. Besides, in series [4], the Activity entry was “Non-toxic”. In series [6], the Inhibition was 20.
